# Source: PMC11842988 (Journal for Immunotherapy of Cancer, 2025)
# Entries after “also recorded” stand apart in the source; their conditions may differ.
# What was measured:
# [1] = system: OMP-/TAAp-specific CD8+ T cells in HD PBMCs; format: cell-based, human; conditions: HLA-A2+ HD PBMCs after IVS with OMPs; average unless stated
# Method in brief: (§1)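 HLA-A*02:01 donor PBMCs pulsed 24 h with OMPs (10 µM), CD137-enriched, expanded 8 days on anti-CD3/CD28 with IL-2/7/15/21. Restimulated every 10 days with mitomycin C-treated T2 cells loaded with peptide and β2-microglobulin. Antigen-specific frequency measured by CD8 plus pMHC tetramer staining. Per-donor cross-reactivity (%) computed from the TAA-specific and OMP-specific CD8+ percentages.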
# [2] = system: TAAp-specific CD8+ T cells, A2/DR1 mice; format: in vivo, mouse; conditions: for TAAp-specific response, OMP versus TAAp immunization: figure 2F; for TAAp-specific IFN-γ response after OMP immunization: ex vivo restimulation with TAAp
# Method in brief: (§2)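 HLA-A2/DR1 transgenic mice primed day 0, boosted day 14, s.c., with class I peptide (5, 30 or 95 nmol) plus UCP2 helper (30–100 µg) in Montanide ISA 51 VG (50:50). Spleens taken day 21 post-prime, or day 30 in the tumour study; RBCs lysed. 2×10^5 splenocytes/well restimulated ~20 h with 10 µM peptide at 37°C. PMA/ionomycin and EZH2-B2 controls. Media background subtracted; IFN-γ spots per 10^6 T cells.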
# [3] = system: OMP-specific CD8+ T cells, A2/DR1 mice; assay: IFN-γ ELISpot of splenocytes from immunized A2/DR1 mice, restimulation with OMP; format: in vivo, mouse; conditions: ELISpot day 30
# Method in brief: as §2
# [4] = system: SARC-A2-hCD20-GFP sarcoma cells; assay: Tumor protection model, SARC-A2-hCD20-GFP sarcoma in A2/DR1 mice; format: in vivo, mouse; conditions: OMP72 prime-boost, 0.5×10^6 SARC-A2-hCD20-GFP cells s.c., n=8 mice
# Method in brief: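 A2/DR1 mice given the prime-boost regimen (days 0 and 14). On day 21 post-prime, 0.5×10^6 SARC-A2-hCD20-GFP or SARC-A2-GFP sarcoma cells in PBS injected s.c. in the right flank; naïve mice as controls. Tumours measured by caliper twice weekly over 30 days (mm2). Endpoint at ≥300 mm2; n=8 per group.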
# [5] = system: splenocytes pulsed with OMPs; assay: In vivo cytotoxicity in humanized HLA-A2 mice, OMP-pulsed splenocytes; parameters: species or system mouse; conditions: online supplemental figure 2
# Method in brief: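 Immunised A2/DR1 mice challenged i.v. 6 days post-boost; naïve mice received the same cells. Splenocytes from unimmunised syngeneic donors were pulsed with individual peptides (bright dye) and mixed 1:1 with unpulsed cells (dim dye). Read out 20 h later by flow cytometry. Specific lysis (%) = (% targets in naïve − % in immunised)/% in naïve × 100.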
# [6] = system: human CD20 on SARC-A2-hCD20-GFP cells; assay: hCD20 expression of tumor cells at day 30; format: in vivo, mouse; conditions: OMP72-immunized mice still bearing tumors, day 30, n=4
# [7] = system: antigen-specific CD8+ T cells in patient PBMCs; assay: Tetramer staining of patient PBMCs after 12 days IVS with OMPs; format: cell-based, human; conditions: patients, EO2401
# Method in brief: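 Thawed patient PBMCs (2.5–3.5×10^6/well) rested 24 h, then given the OMP pool (1 µg/mL each) on day 1. IL-2 (2 ng/mL) added from day 3, with splits and feeds; harvested day 12. Stained 30 min at RT with separate OMP and TAAp tetramer mixes (2.5 µg/mL each), or matched pairs for cross-reactivity. Then CD4/CD8/CD14/CD19 and Zombie Aqua, 20 min 4°C. ≥600,000 cells acquired; % of live CD8+.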
# OMP-loaded T2 cells = assay: Cytotoxicity of sorted TAAp-specific T cells on OMP-loaded T2 cells; format: cell-based, human; conditions: 24 h, EZH2-loaded T2 as control
# Method in brief: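 Patient PBMCs stimulated 12 days in vitro with the three-peptide OMP pool. TAAp-tetramer+ CD8+ T cells sorted, then expanded on anti-CD3/CD28 activator with IL-2 (50 U/mL), IL-7, IL-15 and IL-21. CellTrace Violet-labelled T2 cells co-cultured with these T cells, peptide (OMP or EZH2 control) and β2-microglobulin at 37°C for 24 h in 50% RPMI/50% X-vivo 15. Media-only control. CD8 and near-IR live/dead stains; duplicates.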
# patient CD8+ T cells = assay: Intracellular cytokine staining; format: cell-based, human; conditions: for Cytokine levels after restimulation (ICS): post-IVS with OMPs
# Method in brief: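 Patient PBMCs expanded 12 days in vitro with the three-peptide bacterial pool (1 µg/mL each, added day 1) in IMDM/10% human serum/β-ME. IL-2 (2 ng/mL) added on day 3 and again on days 5, 7 and 9. Cells then restimulated with the indicated peptides. Intracellular IFN-γ, TNF, IL-2, CD154 and CD107a reported as % positive T cells.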
# [8] = system: antigen-specific CD8+ T cells in patient PBMCs; assay: Tetramer staining of patient PBMCs ex vivo; format: cell-based, human
# [9] = system: OMP-specific CD8+ T cells in HD PBMCs; assay: Prevalence of OMP-specific CD8+ T cells in healthy donors; format: cell-based, human
# Method in brief: as §1
sequence,measurement,setting,value
ALNPELLAL [OMP12],Cross-reactivity OMP/TAAp in healthy donor CD8+ T cells,[1],above 66%
same,"TAAp-specific response, OMP versus TAAp immunization",[2],superior immunogenicity
AMNSLSLYI [OMP72],OMP72-specific IFN-γ-producing cells in responsive versus non-responsive mice,[3],comparable levels
same,Tumor protection after immunization,[4],half of the A2/DR1 mice; also recorded: could induce protection against CD20-expressing tumor cells
same,Individual OMP-specific CTL activity,[5],negligible
same,Tumor cells with loss of CD20 surface expression in non-controlled tumors,[6],99%
FLAFVPLQL [OMP65],TAAp-specific IFN-γ response after OMP immunization,[2],"> 5,000 SFU"
same,"TAAp-specific response, OMP versus TAAp immunization",[2],superior immunogenicity
FLPFGFILPV [OMP16],OMP-specific T cells also recognizing the matched TAAp,[7],1%
same,Killing of OMP-loaded T2 cells by corresponding TAAp-tetramer+ T cells,OMP-loaded T2 cells,specifically killed
same,Cytokine levels after restimulation (ICS),patient CD8+ T cells,stronger cytokine levels
same,TAAp-specific IFN-γ response after OMP immunization,[2],"< 2,000 SFU"
same,"TAAp-specific response, OMP versus TAAp immunization",[2],superior immunogenicity
FLYDVRTYL [OMP10],Cross-reactivity OMP/TAAp in healthy donor CD8+ T cells,[1],below 33%
FMLGEFLKL [OMP17],OMP-specific T cells also recognizing the matched TAAp,[7],80%
same,Killing of OMP-loaded T2 cells by corresponding TAAp-tetramer+ T cells,OMP-loaded T2 cells,specifically killed
same,Simultaneous cytokine production on restimulation (polyfunctionality),"patient CD8+ T cells; Patient #1, weeks 88 and 100","IFN-γ, TNF-α and CD107a simultaneously"
same,Cytokine levels after restimulation (ICS),patient CD8+ T cells,stronger cytokine levels
same,Cross-reactivity OMP/TAAp in healthy donor CD8+ T cells,[1],above 66%
same,TAAp-specific IFN-γ response after OMP immunization,[2],"> 5,000 SFU"
same,"TAAp-specific response, OMP versus TAAp immunization",[2],superior immunogenicity
same,BIRC5-specific CD8+ T cells of total circulating CD8+ T cells,[8]; Patient #1,more than 20%
same,"Tetramer+ T cells of total circulating CD8+ T cells, week 44","[8]; Patient #1, ex vivo, week 44",3.27%
same,"Tetramer+ T cells of total circulating CD8+ T cells, week 88","[8]; Patient #1, ex vivo, week 88",17.4%
same,"Tetramer+ T cells of total circulating CD8+ T cells, week 100","[8]; Patient #1, ex vivo, week 100, listed as EO2317",32%
"LLFGAPALL [BAFF-R77-85, reference compound]","TAAp-specific response, OMP versus TAAp immunization",[2],weaker when mice were immunized with TAAps than with their mimic OMPs
LMDLSTTEV [OMP18],OMP-specific T cells also recognizing the matched TAAp,[7],around 20%
same,Killing of OMP-loaded T2 cells by corresponding TAAp-tetramer+ T cells,OMP-loaded T2 cells,specifically killed
same,Cytokine levels after restimulation (ICS),patient CD8+ T cells,stronger cytokine levels
same,Cross-reactivity OMP/TAAp in healthy donor CD8+ T cells,[1],below 33%
same,TAAp-specific IFN-γ response after OMP immunization,[2],"< 2,000 SFU"
LMFGAPALV [OMP66],TAAp-specific IFN-γ response after OMP immunization,[2],"> 5,000 SFU"
same,"TAAp-specific response, OMP versus TAAp immunization",[2],superior immunogenicity
SLPDRILTV [OMP11],Cross-reactivity OMP/TAAp in healthy donor CD8+ T cells,[1],below 33%
YIFEHPETA [OMP64],Prevalence of OMP-specific CD8+ T cells in HLA-A2+ PBMC samples,[9],67%
same,Cross-reactivity OMP/TAAp in healthy donor CD8+ T cells,[1],below 33%
same,Individual OMP-specific CTL activity,[5],lower
same,TAAp-specific IFN-γ response after OMP immunization,[2],"< 2,000 SFU"
